From PubChem BioAssay
CSC inhib = cancer stem cell inhibition; cancer stem cell-like cells viability, luminescence; inhibition, % at 7.5 µM; 1.1% of 300,000 active; AID 2717; in the data active means inhibition above about 75%; inconclusive means no clear call, values can overlap the other calls; tested in HMLE shEcad cells
L major viab = Leishmania major promastigote growth inhibition; Leishmania major promastigotes, resazurin fluorescence viability; inhibition, % at 10 µM; 9% of 200,000 active; AID 1063; in the data active means inhibition above about 50%;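 further: promastigotes grown with compound for 44 hours at 28 °C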
Mdm2-MdmX inh = inhibitors of human Mdm2/MdmX interaction. AID 485346. inhibition, % at 8 µM. O15151+Q00987. SaOS-2 split-luciferase Mdm2/MdmX complementation, luminescence. 3% of 330,000 active;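 active means inhibition of at least 50% at 8 µM in the primary screen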
Target sequence (O15151 whole entry, looked up): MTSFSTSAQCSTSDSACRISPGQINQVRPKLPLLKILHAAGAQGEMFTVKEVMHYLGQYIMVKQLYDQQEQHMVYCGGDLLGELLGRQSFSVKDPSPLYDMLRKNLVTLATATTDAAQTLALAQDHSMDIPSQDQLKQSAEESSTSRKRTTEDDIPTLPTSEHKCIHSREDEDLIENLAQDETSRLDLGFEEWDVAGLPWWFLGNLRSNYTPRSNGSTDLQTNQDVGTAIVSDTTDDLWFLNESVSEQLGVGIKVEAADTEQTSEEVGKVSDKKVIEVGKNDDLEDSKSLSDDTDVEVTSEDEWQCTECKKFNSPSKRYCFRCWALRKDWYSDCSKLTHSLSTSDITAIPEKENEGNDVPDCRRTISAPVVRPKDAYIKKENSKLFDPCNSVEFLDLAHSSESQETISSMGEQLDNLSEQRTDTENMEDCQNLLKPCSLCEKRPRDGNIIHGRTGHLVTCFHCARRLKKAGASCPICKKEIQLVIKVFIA
Target sequence (Q00987 whole entry, looked up): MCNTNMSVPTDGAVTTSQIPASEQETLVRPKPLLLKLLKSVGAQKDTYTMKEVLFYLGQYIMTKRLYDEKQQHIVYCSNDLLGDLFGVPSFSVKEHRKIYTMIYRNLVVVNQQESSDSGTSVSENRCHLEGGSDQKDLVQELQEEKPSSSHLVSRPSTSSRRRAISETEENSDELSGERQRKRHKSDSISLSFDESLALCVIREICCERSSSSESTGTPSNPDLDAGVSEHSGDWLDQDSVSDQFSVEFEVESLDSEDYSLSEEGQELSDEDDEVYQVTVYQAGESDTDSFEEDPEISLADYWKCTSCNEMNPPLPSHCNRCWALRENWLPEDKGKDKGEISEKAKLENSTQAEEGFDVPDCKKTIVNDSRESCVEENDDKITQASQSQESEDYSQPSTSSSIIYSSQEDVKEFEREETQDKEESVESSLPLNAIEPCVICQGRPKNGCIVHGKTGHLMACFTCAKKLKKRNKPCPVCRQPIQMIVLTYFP
T cruzi inh = blocks replication of Trypanosoma cruzi | T. cruzi beta-gal in NIH3T3, luminescence, 90 h | inhibition, % (test concentration not listed) | 1.4% of 300,000 active;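 active means mean inhibition across valid replicates above about 55%, limit read from the data; inconclusive means mean below that limit but half or more replicates reach it; inactive means mean below it, under half of replicates reach it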;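 further: signal also drops with host cell toxicity which is not excluded here; higher percent means less beta-gal luminescence so fewer parasites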
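Read-out: Parasite load inhibition, % | Test system: Mouse NIH/3T3 fibroblasts infected with β-gal-expressing T. cruzi Tulahuen C4 | Amount: 5,000 cells/well | Medium: DMEM, 2% fetal bovine serum | Signal: GalScreen β-gal luminescence, detergent lysis, 60 min | Timing: 3 h attach, ≥90 h co-culture | Also added: Tulahuen C4 trypomastigotes, 5000/well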
Beta apoptosis = blocks beta cell apoptosis. protection from apoptosis, % (concentration not given with the values). 0.8% of 300,000 active. INS-1E cytokine-induced death, ATP luminescence, 48 h; percent of positive-control rescue, neutral wells zero;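 active means Every replicate reaches about 75%, or at least half do and their mean reaches it too, limit read from the data; inconclusive means At least half of replicates reach the limit but their mean does not; inactive means Under half of replicates reach the limit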;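 further: higher means more ATP so stronger rescue from cytokine killing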
SKKanGAS inh = SKKanGAS growth inhibition | S. pyogenes SKKanGAS, kanamycin growth, BacTiter-Glo, 6 h | inhibition, % at 7.5 µM | 1.3% of 300,000 active | AID 1662;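 active means mean replicate score, as percent of positive control median, at least 50; inconclusive means mean below 50 but one replicate at or above 50; inactive means mean and every replicate below 50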;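 further: strain carries kanamycin resistance gene driven by streptokinase promoter and grows in 40 µg/ml kanamycin; loss of luminescence reflects streptokinase promoter inhibition or plain growth inhibition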
Of the large screens only hits and unclear results are named; the others gave an inactive call. Rows were chosen to be rich in hits. Some 9.4% of all compounds tested hit in one or more screens of this group.

S=c1[nH]c(-c2ccccc2)cn1/N=C/c1ccncc1	none (no result: L major viab)
Cc1cccc(N2CCN(Cc3ccc([N+](=O)[O-])o3)CC2)c1C	T cruzi inh 58 (no result: L major viab)
O=C(Nc1ccccc1N1CCCC1)c1cccc(-c2cc3ccccc3oc2=O)c1	CSC inhib 90
CCCCNc1c(-c2ccc(SC(C)CC)c(OC)c2)nc2ccc(Cl)cn12 (stereo unspecified)	none (no result: L major viab, T cruzi inh, SKKanGAS inh)
COC(=O)c1c(NC(=O)COC(=O)C2CCC2)sc(C)c1C	none (no result: CSC inhib, L major viab)
CCC(C)NCCCCOc1cc(C)cc(C(C)C)c1 (stereo unspecified)	L major viab 91
O=C(COC(=O)c1ccc(O)cc1)c1ccc2c(c1)OCCO2	none (no result: CSC inhib, L major viab, T cruzi inh, Beta apoptosis, SKKanGAS inh)
c1cc2c(cc1CNc1ccc(N3CCOCC3)cc1)OCO2	none (no result: CSC inhib, L major viab, T cruzi inh, SKKanGAS inh)
CC1(C)NC(=O)N(CC(O)CN(c2cccc([N+](=O)[O-])c2)S(=O)(=O)c2ccccc2)C1=O (stereo unspecified)	none (no result: L major viab)
COc1ccc(C)cc1NC(=O)CCC(=O)Nc1ccc2nc(N3CCN(C)CC3)cc(C)c2c1	L major viab 91.0, T cruzi inh 65.2 (no result: CSC inhib)
Oc1ccc(-c2c(C3=CCCCC3)sc3ccccc23)cc1	SKKanGAS inh 56 (no result: L major viab, Mdm2-MdmX inh)
Cn1c(CN2CCN(C(=O)c3ccc(F)cc3)CC2)nc2cc([N+](=O)[O-])ccc21	L major viab 63.8
CCn1c(=NC(=O)CCS(=O)(=O)c2ccccc2)sc2cccc(OC)c21	T cruzi inh inconclusive, Beta apoptosis 87 (no result: L major viab)
CC(C)c1nc(NCc2ccccc2)c(C#N)c2c1CCCC2	SKKanGAS inh 79
CCn1c(=O)c(C(=O)NNC(=O)c2ccc(Cl)cc2Cl)c(O)c2ccccc21	SKKanGAS inh 75.1 (no result: L major viab)
CC(=O)Nc1ccc(SCC(=O)c2cc(C)n(C)c2C)cc1	none
CCCC(=O)Nc1ccc(C(=O)NNC(=S)NC(=O)c2cccs2)cc1	L major viab 99 (no result: Beta apoptosis)
O=C(c1ccco1)N(Cc1cccc(Cl)c1)C1CCS(=O)(=O)C1 (stereo unspecified)	none (no result: L major viab)
CN(C)CC[n+]1ccc(C(=O)c2ccccc2)cc1	none (no result: L major viab, Beta apoptosis)
O=S(=O)(NCC(c1cccnc1)N1CCOCC1)c1ccccc1 (stereo unspecified)	none (no result: CSC inhib)
CCn1c(CSCc2ccc(F)cc2)nnc1SCC(=O)N1CCN(c2ccccc2)CC1	L major viab 63
CCOC(=O)CNS(=O)(=O)c1cc(-c2nnc(Nc3ccc4c(c3)OCO4)c3ccccc23)ccc1C	L major viab 55
Brc1cccc(CNn2cnnc2)c1	none (no result: L major viab, T cruzi inh)
Cc1ccc(NC(=O)CCn2cc(C(F)(F)F)ccc2=O)cc1	none (no result: L major viab, Beta apoptosis)
COc1ccc(C(=O)CSC2=C(C#N)C3(CCCCC3)C(C#N)=C(N)N2)cc1	L major viab 58
COc1ccc(/C=C/C(=O)OCCCN(C)C)cc1	T cruzi inh 57
COC(=O)c1ccc(NC(=O)C(=O)N2CCN(C(=S)Nc3ccc(C)cc3)CC2)cc1	L major viab 66
CC(C)Cn1c2c(c(O)c(C(=O)Nc3ncccc3O)c1=O)CCCC2	SKKanGAS inh 89.5
CCc1cccc(N=c2c([N+](=O)[O-])nn(-c3ccc(Cl)cc3)n2O)c1	none (no result: CSC inhib)
CC(C)Cc1cc(C(=O)N2CCC(N3CCC(C(=O)NC4CC4)CC3)CC2)n[nH]1	none (no result: Beta apoptosis)
O=C(C1=C[C@@H](c2ccc(C(F)(F)F)cc2)C[C@@H](OCCCCO)O1)N1CCN(Cc2ccccc2)CC1	Beta apoptosis 116.1
O=C1NC(=O)/C(=C/c2cccc([N+](=O)[O-])c2)N1	none (no result: L major viab)
CC(=O)c1sc2nc(-c3ccccc3)cc(C)c2c1N	T cruzi inh 56 (no result: L major viab)
COc1ccc(CNC(=O)COc2ccc(S(=O)(=O)NC(C)C)cc2)cc1	L major viab 65
Cc1ccc(SC[C@H](C)CN2CC[C@H](C)CCC2=O)cc1	none (no result: L major viab)
Cc1ccccc1NC(=O)CSc1nnc(-c2ccco2)c(-c2ccco2)n1	L major viab 93
CCN(CC(=O)Nc1c(F)cccc1F)C(=O)CNC(=O)c1ccc(Br)o1	none (no result: L major viab)
O=[N+]([O-])c1cc(F)c2cccnc2c1O	none (no result: L major viab)
COc1ccc(OC)c(/C=N/NC(=O)c2cc3c(OC)c(OC)ccc3[nH]2)c1	L major viab 72
O=C(NCCCO)C(=O)NCC1OCCCN1S(=O)(=O)c1cccs1 (stereo unspecified)	none (no result: L major viab)
O=C(/C=C/c1ccc(Br)cc1)Nc1ccc(S(=O)(=O)Nc2ncccn2)cc1	L major viab 51.9
Cc1nc(NC(=O)c2ccco2)sc1-c1csc(Nc2ccc(Cl)cc2Cl)n1	L major viab 74, T cruzi inh 59
Cc1cc(C(=O)OCC(=O)Nc2cccnc2Cl)c2ccccc2n1	none
O=C(Nc1cccc(Cl)c1N1CCCC1)c1ccc(Br)o1	SKKanGAS inh 70
Cc1nc(NC(=O)c2ccccc2)sc1-c1csc(Nc2ccc(Cl)cc2Cl)n1	L major viab 54
CCOc1ccc(NC(=O)c2sc3nc4n(c(=O)c3c2C)CCC4)cc1	none (no result: L major viab)
CSc1ncc2c(n1)-c1cc(C)ccc1SC2	T cruzi inh 75 (no result: CSC inhib)
Cc1cc(F)ccc1S(=O)(=O)N1CCCOC1CNC(=O)C(=O)NCCc1c[nH]c2ccccc12 (stereo unspecified)	none
O=C(Cn1c(=O)c2c(ncn2Cc2ccccc2)n(Cc2ccccc2)c1=O)N1CCc2ccccc21	L major viab 100
CCN(CC)c1nc(N2CCOCC2)c(C#N)c2c1CN(C)CC2	none
Cc1ccc(-c2nc(SCC(=O)N(C)C3CCS(=O)(=O)C3)[nH]c2-c2ccc(C)cc2)cc1 (stereo unspecified)	L major viab 94
CC(C)[C@H](NC(=O)c1ccccc1F)C(=O)NC1CCCCCCC1	none (no result: L major viab, T cruzi inh, SKKanGAS inh)
Cc1[nH]c(-c2ccccn2)nc(=S)c1Cl	SKKanGAS inh 88 (no result: L major viab)
COc1ccc(C(=O)Nc2cc(C)on2)c(OC)c1	none (no result: L major viab, Beta apoptosis)
CN1CCCN(C(=O)c2cccc(Cl)c2)CC1	none (no result: L major viab)
CC1CCCC(N2CCN(C(=O)c3cccc(F)c3)CC2)C1 (stereo unspecified)	L major viab 81
CN(CCO)c1nc(N)c2c(N)nc3c(c2c1C#N)CC(=O)N3C1CCCC1	none
O=C(Nc1ccc(Cl)cn1)C1CCCN1S(=O)(=O)c1ccc(Cl)cc1 (stereo unspecified)	L major viab 53
